Experimental data from ChEMBL document CHEMBL4680156, “Discovery of novel pyrido-pyrrolidine hybrid compounds as alpha-glucosidase inhibitors and alternative agent for control of type 1 diabetes” (Eur J Med Chem, 2020).
pIC50: −log10 of the molar value. Converted amounts (≈) assume the structure as drawn. The source made the active and inactive calls. No cut-off for these calls is given here.

Assays:
Saccharomyces cerevisiae [1] = test: Binding affinity to Saccharomyces cerevisiae alpha-glucosidase assessed as decrease in fluorescence intensity at 6.25 to 25 ng/ml after 30 mins by spectrofluorometric method; conditions: dose 6.25-25 ng/ml
Summary of the method: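 Yeast α-glucosidase (1.5 U) was pretreated with compound at 6.25 and 25 ng/ml for 30 min at 37 °C. Intrinsic Trp fluorescence was excited at 295 nm and the emission (peak 330 nm) recorded at 298 K. Quenching was scored against free enzyme.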

[2] = Clearance in human; assay type: ADME
Summary of the method: (§1)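 Liver microsomes (1.0 mg protein/mL) were incubated with compound at 1 μM; reactions were started with 1 mM NADPH. No-NADPH incubations (0 and 60 min) served as stability controls. Reactions were stopped at 0, 5, 15, 30 and 60 min with ice-cold acetonitrile containing internal standard, then centrifuged. Parent loss was tracked by LC-MS/MS.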

[3] = Drug recovery in human plasma at 10 uM after 6 hrs by LC-MS/MS analysis; assay type: ADME, cell-free; conditions: read-out: Drug recovery
Summary of the method: (§2)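 Equilibrium dialysis: plasma with compound at 10 μM final on one side, 100 mM sodium phosphate pH 7.4 on the other. Equilibrated at 37 ± 1 °C for 6 h with shaking at 500 rpm. Both sides were sampled, proteins precipitated with organic solvent, and supernatants analysed by LC-MS/MS.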

[4] = Half life in mouse liver microsomes at 1 uM up to 60 mins in presence of NADPH by LC-MS/MS analysis; assay type: ADME, Microsome; summary of the method: as §1
[5] = Inhibition of Saccharomyces cerevisiae alpha-glucosidase using PNPG as substrate incubated for 10 mins by spectrophotometric method
[6] = Protein binding in human plasma assessed as bound fraction at 10 uM after 6 hrs by LC-MS/MS analysis; assay type: ADME, cell-free; conditions: read-out: PPB (converted); summary of the method: as §2
BRIN-BD11 = test: Induction of rat BRIN-BD11 cell proliferation at 1 uM after 24 hrs by MTT assay; assay type: functional
Summary of the method: (§3)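 BRIN-BD11 rat β-cells were seeded at 10^4 cells/well in RPMI and left overnight. They were exposed 24 h to compound at 100, 30, 10, 3, 1, 0.3 and 0.1 μM. MTT (5 mg/ml stock) was added for 90 min at 37 °C, formazan dissolved in DMSO, and absorbance read at 560 nm.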

[7] = Protein binding in human plasma assessed as unbound fraction at 10 uM after 6 hrs by LC-MS/MS analysis; assay type: ADME, cell-free; summary of the method: as §2
[8] = Thermodynamic solubility of compound in phosphate buffer at 1 mg/ml at pH 7.4 after 24 hrs by HPLC analysis; assay type: physicochemical; conditions: read-out: Therm_solubility
Summary of the method: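 1 mg compound incubated in 1 mL phosphate buffer saline (pH 7.4) for 24 h with vortexing at 500 rpm. Samples were then centrifuged and the supernatant injected into HPLC to quantify dissolved compound.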

[9] = Half life in rat liver microsomes at 1 uM up to 60 mins in presence of NADPH by LC-MS/MS analysis; assay type: ADME, Microsome; summary of the method: as §1
[10] = Intrinsic clearance in human liver microsomes at 1 uM up to 60 mins in presence of NADPH by LC-MS/MS analysis; assay type: ADME, Microsome; conditions: 1 h; summary of the method: as §1
[11] = biological target: T1, Tissue alpha-L-fucosidase (Bos taurus, UniProt Q2KIM0); test: Inhibition of bovine kidney alpha-fucosidase using […] as substrate incubated for 10 mins by spectrophotometric method
T1 sequence (Q2KIM0 whole entry): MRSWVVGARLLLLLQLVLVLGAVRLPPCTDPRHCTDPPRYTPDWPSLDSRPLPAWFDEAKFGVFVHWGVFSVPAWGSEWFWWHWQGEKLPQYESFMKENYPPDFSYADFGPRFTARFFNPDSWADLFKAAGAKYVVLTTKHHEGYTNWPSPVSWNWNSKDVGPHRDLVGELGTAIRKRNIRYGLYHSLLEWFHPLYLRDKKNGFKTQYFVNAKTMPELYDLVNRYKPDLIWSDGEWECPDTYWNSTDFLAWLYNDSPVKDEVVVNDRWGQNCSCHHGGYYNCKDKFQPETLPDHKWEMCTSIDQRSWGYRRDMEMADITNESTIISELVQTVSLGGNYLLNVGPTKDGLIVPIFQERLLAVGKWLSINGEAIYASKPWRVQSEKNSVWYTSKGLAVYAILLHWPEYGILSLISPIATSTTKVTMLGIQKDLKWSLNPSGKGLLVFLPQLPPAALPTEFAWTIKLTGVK

[12] = Clearance in rat; assay type: ADME; conditions: in vivo
[13] = Protein binding in rat plasma assessed as bound fraction at 10 uM after 6 hrs by LC-MS/MS analysis; assay type: ADME, cell-free; conditions: read-out: PPB (converted); summary of the method: as §2
[14] = Drug recovery in mouse plasma at 10 uM after 6 hrs by LC-MS/MS analysis; assay type: ADME, cell-free; conditions: read-out: Drug recovery; summary of the method: as §2
Saccharomyces cerevisiae [15] = test: Binding affinity to Saccharomyces cerevisiae alpha-glucosidase assessed as protein with beta-sheet structure at 0.32 ug/ml by CD spectroscopic method (reference value: 68%); conditions: dose 0.32 µg/ml
Summary of the method: (§4)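 Compound was added at different concentrations to yeast α-glucosidase (30 U/ml). CD spectra were taken with 3 accumulations (negative bands at 209 and 222 nm). α-Helix and β-sheet content were estimated with secondary-structure estimation software.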

[16] = Stability in mouse liver microsomes assessed as CYP450-mediated drug degradation by measuring proportion of compound metabolised at 1 uM up to 60 mins in presence of NADPH by LC-MS/MS analysis; assay type: ADME; conditions: read-out: Drug degradation; summary of the method: as §1
Saccharomyces cerevisiae [17] = test: Potency index, ratio of acarbose IC50 to test compound IC50 for inhibition of Saccharomyces cerevisiae alpha-glucosidase using PNPG as substrate incubated for 10 mins by spectrophotometric method
[18] = Permeability of compound at pH 7.4 after 4 hrs by GIT PAMPA method; assay type: ADME; conditions: read-out: permeability
Summary of the method: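 GIT PAMPA: compound in the donor plate at pH 7.4, with GIT-0 lipid coated on the acceptor membrane and sink buffer in the acceptor plate. Incubated 4 h; donor and acceptor aliquots were read by UV to give permeability.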

Saccharomyces cerevisiae [19] = test: Binding affinity to Saccharomyces cerevisiae alpha-glucosidase assessed as protein with alpha-helical structure at 0.32 ug/ml by CD spectroscopic method (reference value: 5.3%); conditions: dose 0.32 µg/ml; summary of the method: as §4
[20] = Clearance in mouse; assay type: ADME, organism-based; conditions: in vivo
[21] = Cytotoxicity against rat BRIN-BD11 cells assessed as reduction in cell viability at >=10 uM after 24 hrs by MTT assay; assay type: cell-based; conditions: brin-bd11, 24 h; summary of the method: as §3
Rattus norvegicus = test: Decrease in post prandial glucose level in type 1 diabetic Sprague-Dawley rat model at 60 mg/kg, po administered once daily for 28 days; conditions: time 28.0 day
[22] = Protein binding in rat plasma assessed as unbound fraction at 10 uM after 6 hrs by LC-MS/MS analysis; assay type: ADME, cell-free; summary of the method: as §2
[23] = Octanol/aqueous buffer distribution coefficient, log D of compound after 1 hr by HPLC-UV analysis; assay type: physicochemical
Summary of the method: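 Compound was added to octanol and vortexed, then buffer was added. The mixture was shaken 1 h at room temperature, allowed to equilibrate 20 min and centrifuged at 4000 g for 30 min. Octanol and buffer layers were each quantified by HPLC-UV.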

Activity (Saccharomyces cerevisiae [1]): Active
clearance [2]: 15.1 mL/min/kg
remaining at 6 h, 10 µM [3]: 56.7%
half-life at 1 µM [4]: 9 min
pIC50 [5]: 6.25
fraction unbound at 6 h, 10 µM [6]: 0.107
fraction unbound at 6 h, 10 µM [7]: 0.107
solubility thermodynamic at 24 h [8]: 0.1 µg/mL (≈ 0.238 µM)
half-life at 1 µM [9]: 15 min
CLint [10]: 54.8 µL/min/mg
pIC50 [11]: 4.52
clearance [12]: 35.2 mL/min/kg
fraction unbound at 6 h, 10 µM [13]: 0.0156
remaining at 6 h, 10 µM [14]: 15%
Activity (Saccharomyces cerevisiae [15]): 63%
metabolised at 1 h, 1 µM [16]: 99%
Ratio IC50 (Saccharomyces cerevisiae [17]): 4
Papp at 4 h [18]: 15 ×10⁻⁶ cm/s
Activity (Saccharomyces cerevisiae [19]): 5.2%
clearance [20]: 60.3 mL/min/kg
fraction unbound at 6 h, 10 µM [22]: 0.0156
logD at 1 h [23]: 2.4
Structure (SMILES): CCOC(=O)c1ccc(-n2c(/C=C3\OC(=O)c4c3cc(C)[nH]c4=O)ccc2CO)cc1
Activity (BRIN-BD11): Active
Activity [21]: Toxic
inhibition (Rattus norvegicus): inactive
